The values that follow come from paper PMC8189251 (ACS chemical biology, 2021).

Structures are written as SMILES.

In one assay the test system is U2 snRNA. Nature of the assay: RNase H cleavage analysis of U2 snRNA accessibility in nuclear extract. Type of assay: biochemical, human. Particulars: 1 μM, 10 minutes at 30°C. In a few lines:
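HeLa nuclear extract (40%), ATP-depleted 10 min at 30°C, in 60 mM potassium glutamate, 2 mM Mg acetate, 0.1 mg/mL tRNA, ±2 mM ATP, with test compound or DMSO, 10 min, 30°C. Oligos against U2 nt 24–38 or 32–46 (5 μM) were added for 15 min for endogenous RNase H cleavage, then DNase-removed. Read-out: primer extension (³²P primer, U2 97–117; MMLV RT, 53°C, 30 min), denaturing gel, phosphorimaging.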

Assay [1] addresses T1, SF3B (Homo sapiens, UniProt O75533+Q7RTV0). Type of assay: biochemical. To be noted: for splicing efficiency, first incubation at 30°C compared to 4°C before excess iHB: 1 μM inhibitor, then 100 μM iHB.
Assay [2] has as its target T1, SF3B. To be noted: cited from earlier work; for splicing products with inhibitor alone: 1 μM inhibitor alone in in vitro splicing reaction.
Another assay concerns U2 snRNP. To be noted: bypassed by an ATP-dependent rearrangement; cited from earlier work.

As to `CO[C@]1(C)C[C@@]2(CO2)[C@H](O)[C@@H](/C=C/C(C)=C/C[C@@H]2O[C@H](C)[C@H](NC(=O)/C=C\[C@H](C)OC(C)=O)C[C@@H]2C)O1` [SSA, spliceostatin A], in the assay with U2 snRNA, the “effect on ATP-dependent changes in U2 snRNA cleavage” value is “does not interfere”. For the same compound, the “splicing efficiency, inhibitor incubated before excess iHB competitor” value at SF3B [1] (1 μM inhibitor 10 min, then 100 μM iHB 10 min) is “greatly reduced”. The “splicing products, inhibitor followed by DMSO” value at SF3B [1] (1 μM inhibitor 10 min, then DMSO 10 min, 4°C) was “no splicing products”. At SF3B [1], the “splicing efficiency, first incubation at 30°C compared to 4°C before excess iHB” value was “lower”. Besides, at SF3B [1] (inferred from order of addition, not direct binding), the off-rate result is “very slow”. The “splicing products with inhibitor alone” value at SF3B [2] is “not detected”.

Turning to `CO[C@H]([C@@H](C)[C@H]1O[C@]1(C)C[C@H](C)/C=C/C=C(\C)[C@H]1O[C@@H](CC(=O)O)CC[C@@H]1C)[C@@H](C)O` [compound 1, herboxidiene], on SF3B [1], the “splicing efficiency, first incubation at 30°C compared to 4°C before excess iHB” value is on record as “lower”. Further, the “splicing products with inhibitor alone” value at SF3B [2] is recorded as “not detected”. Also, at SF3B [2] (read-out: IC50 value for in vitro splicing, HeLa nuclear extract), the IC50 was 300 nM.

Consider `CC[C@H](O)[C@@H](C)[C@H]1O[C@@H]1C[C@@](C)(O)/C=C/C=C(\C)[C@H]1OC(=O)C[C@H](O)CC[C@@](C)(O)[C@@H](OC(=O)N2CCN(C3CCCCCC3)CC2)/C=C/[C@@H]1C` [E7107], for which the “effect on U2 snRNPs ability to engage an oligo containing the branch sequence” value in the assay with U2 snRNP is reported as “inhibits”.
